Sampled rows, rich in hits. Any-hit rate of the full collection: about 3.1%.
CSN inh – CSN deneddylation inhibition; Q92905; Purified CSN, SCF-Nedd8-OG deneddylation, fluorescence polarization; inhibition, % at 12.5 µM; 360,000 tested, 0.38% active; AID 651999;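 active means pattern-corrected inhibition above about 35%, with an unprinted fluorescence ratio check between 0.5 and 1.5, limit read from the data, passing the limit was not always enough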;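 further: 0% = enzyme with substrate and 100% = substrate without enzyme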
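Assay system: purified human Csn5 enzyme expressed in HEK293T cells; Input: 0.24 nM Csn5 enzyme, final concentration; Reagent: 10 nM SCFSkp2-Nedd8OG; Compound dosing: 12.5 µM single point; Times: reaction 90 min, room temperature; Technique: fluorescence polarization readout.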
ATG4B inhibitor – blocks human ATG4B protease cleavage of LC3 substrate | Q9Y4P1 | ATG4B cleavage of LC3-PLA2, NBD-HPC fluorescence, 1 h | inhibition, % at 8.33 µM | 340,000 tested, 0.51% active; in the data active means inhibition above about 40%
rCAG RNA binder – molecules binding r(CAG) RNA repeats; 370,000 tested, 1.3% active; AID 651821; inhibition, % at 3 µM; r(CAG) RNA repeat, TO-PRO-1 dye displacement fluorescence;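 active means inhibition above the plate cutoff, the mean of all test compounds on that plate plus 3 SD, cut at about 35% in these data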;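 further: 0% = DMSO alone and 100% = 100 µM mitoxantrone as full dye displacement; higher means more dye released from RNA so lower well fluorescence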
LEDGF integ inh – blocks HIV-1 LEDGF/p75-dependent DNA integration. TR-FRET IN-LEDGF/p75 DNA integration, Eu/Cy5. inhibition, % at 3.7 µM. 370,000 tested, 0.64% active;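 active means inhibition above the screen-wide mean plus 3 SD, cut at about 13% in these data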;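 further: signal is the Cy5 over europium emission ratio at 671 and 618 nm; 0% = plate median of compound wells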
MBD2 DNA inh – MBD2-methylated oligo binding inhibition | inhibition, % at 4.4 µM | TR-FRET, MBD2 binding to methylated oligonucleotide | Q9UBB5 | 370,000 tested, 0.31% active; in the data active means inhibition above about 13%
Target sequence (Q9UBB5 whole entry, looked up): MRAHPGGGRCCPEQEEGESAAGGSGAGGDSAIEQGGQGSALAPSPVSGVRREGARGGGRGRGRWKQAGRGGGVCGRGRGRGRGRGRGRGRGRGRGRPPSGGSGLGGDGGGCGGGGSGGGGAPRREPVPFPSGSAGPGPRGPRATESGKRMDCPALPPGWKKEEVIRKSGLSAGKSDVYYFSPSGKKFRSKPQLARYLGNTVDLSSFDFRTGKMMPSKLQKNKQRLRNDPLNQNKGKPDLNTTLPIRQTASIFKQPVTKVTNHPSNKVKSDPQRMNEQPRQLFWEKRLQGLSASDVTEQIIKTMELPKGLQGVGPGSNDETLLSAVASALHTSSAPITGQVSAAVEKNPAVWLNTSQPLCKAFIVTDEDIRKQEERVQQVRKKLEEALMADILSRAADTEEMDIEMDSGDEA
UHRF1 binding – human UHRF1 methylated DNA binding inhibitors; inhibition, % at 4.4 µM; UHRF1 binding to methylated oligo, TR-FRET; 370,000 tested, 0.75% active; AID 687016; Q96T88;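 further: UHRF1 SRA domain binding a hemimethylated CpG hairpin DNA probe; 0% = median of test compound wells and 100% = reference inhibitor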
CSN deneddyl val – Csn5 (human) deneddylation inhibition, single-concentration validation; shares compounds with CSN inh; Csn5 deneddylation of SCF-Nedd8OG, fluorescence polarization, 90 min; inhibition, % at 16.6 µM; 540 tested, 62% active; AID 720654; in the data active means inhibition above about 50%;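 further: 0% = DMSO with enzyme and 100% = no enzyme wells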
MMP-2 counter – blocks human MMP-2 in a CSN deneddylation counter-screen. 540 tested, 33% active. inhibition, % at 16.6 µM. recombinant MMP-2, FRET substrate fluorescence, 60 min. shares compounds with CSN inh;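 active means corrected plate-normalized z-score of 5 or more, or -5 or less, or inhibition of 15% or more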;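 further: plate controls were DMSO wells with enzyme for no effect and buffer wells lacking MMP-2 for full effect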
Thrombin counter – counter-screen for CSN deneddylation inhibitors: bovine thrombin inhibition; shares compounds with CSN inh; bovine thrombin cleavage of Ub4-pepOG, fluorescence polarization; inhibition, % at 16.6 µM; 540 tested, 49% active; AID 720656;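 active means inhibition at or above a set limit, with a fluorescence interference ratio between 0.5 and a set maximum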
UHRF1 DNA bind – inhibits human UHRF1 binding to methylated oligonucleotide, MBD2 counter-screen; shares compounds with MBD2 DNA inh; TR-FRET; inhibition, % at 4.4 µM; 1,000 tested, 25% active; AID 720530;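 further: UHRF1 SRA domain binding a labeled hemimethylated CpG hairpin DNA; 0% = vehicle only and 100% = reference inhibitor with vehicle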
MBD2 DBD conf – MBD2-DBD methyl-DNA binding inhibition, TR-FRET confirmation; shares compounds with MBD2 DNA inh; TR-FRET MBD2-DBD binding to methylated oligonucleotide; inhibition, % at 4.4 µM; 1,000 tested, 26% active; AID 720531; in the data active means inhibition above about 14%
IN multimer act – activates HIV-1 integrase multimerization in LEDGF counter-screen | shares compounds with LEDGF integ inh | TR-FRET HIV-1 integrase multimerization, biochemical | activation, % at 7.7 µM | 2,000 tested, 17% active; in the data active means activation above about 8.9%
TRFRET interf – TR-FRET optical interference, LEDGF/p75 integration counter-screen; shares compounds with LEDGF integ inh; inhibition, % at 7.7 µM; AID 1053135; TR-FRET optical interference counterscreen, HIV-1 IN multimerization; 2,000 tested, under 10 active;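 active means inhibition above the mean over all tested compounds plus 3 SD, which no compound reached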;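 further: 0% = integrase with antibodies and DMSO and 100% = antibodies without integrase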
IN-LEDGF confirm – confirmation of HIV-1 LEDGF/p75-dependent integration inhibitors. AID 1053136. TR-FRET LEDGF/p75-dependent HIV-1 integration, biochemical. 2,000 tested, 36% active. inhibition, % at 3.7 µM. shares compounds with LEDGF integ inh; in the data active means inhibition above about 14%
An asterisk follows results filed as active; · = no result shown. Unless noted, no stated cut-off is given here; in the data, active means inhibition above about 21%; inactive means the rest.

SMILES	CSN inh	ATG4B inhibitor	rCAG RNA binder	LEDGF integ inh	MBD2 DNA inh	UHRF1 binding	UHRF1 DNA bind	MBD2 DBD conf	others
COC(=O)CNC(=O)CNC1(C(=O)NCCc2c[nH]c3ccccc23)CCCCC1	·	·	·	-1	1	0	·	·
O=C(c1cc(-c2ccccc2)on1)N1CCC(Oc2cccnc2)CC1	·	·	-3	0	0	-2	·	·
O=C(O)c1cc(-c2ccc(/C=C3\NC(=O)N(c4ccc(Cl)cc4)C3=O)o2)ccc1Cl	40*	22	26	15*	8	62*	·	·	CSN deneddyl val=26;MMP-2 counter=18*;Thrombin counter=10;IN multimer act=1;TRFRET interf=-7;IN-LEDGF confirm=27*
Cc1nnsc1C(=O)N/N=C/c1ccc2ccccc2c1O	68*	-16	4	-5	9	0	·	·	CSN deneddyl val=36;MMP-2 counter=-34*;Thrombin counter=77*
Cc1ccc(CNc2ccc(O)cc2)cc1	38*	-17	12	20*	-8	-2	·	·	CSN deneddyl val=87*;MMP-2 counter=0;Thrombin counter=-30;IN multimer act=11*;TRFRET interf=-56;IN-LEDGF confirm=31*
CCN(CC)CCCNc1nc2ccccc2c2[nH]c3ccc(OC)cc3c12	5	-2	12	19*	91*	85*	96*	109*	IN multimer act=2;TRFRET interf=-9;IN-LEDGF confirm=34*
O=C(O)c1ccc(-n2cccc2/C=C2/NC(=O)N(c3ccccc3)C2=O)cc1	36*	5	33	22*	37*	77*	72*	44*	CSN deneddyl val=71*;MMP-2 counter=20*;Thrombin counter=-21;IN multimer act=14*;TRFRET interf=-72;IN-LEDGF confirm=31*
Cc1ccc(F)c(S(=O)(=O)NC(=O)C2(C)CCN2C(=O)Cc2ccc(C(C)(C)C)cc2)c1 (stereo unspecified)	0	·	32	-2	-1	0	·	·
COc1ccccc1-c1ccc(/C=C2\C=CC(=O)O2)o1	77*	2	20	44*	15*	27*	8	1	CSN deneddyl val=48;MMP-2 counter=-26;Thrombin counter=53*;IN multimer act=2;TRFRET interf=-6;IN-LEDGF confirm=11
O=C(O)CCCN1C(=O)/C(=C\c2ccco2)SC1=S	42*	8	7	35*	6	52*	·	·	CSN deneddyl val=94*;MMP-2 counter=30*;Thrombin counter=5;IN multimer act=7;TRFRET interf=-26;IN-LEDGF confirm=40*
COc1ccc(C2C(C#N)=C(N)OC3=C2C(=O)CC(C)(C)C3)cc1 (stereo unspecified)	0	1	0	2	4	0	·	·
COc1ccc(-c2cc(=O)n(CCC#N)[nH]2)cc1	-1	7	14	42*	18*	16	1	0	IN multimer act=0;TRFRET interf=1;IN-LEDGF confirm=1
O=C(COCc1ccccc1)N1CC[C@H]2[C@H](CCCN2Cc2cc(F)cc(F)c2)C1	·	·	-1	-2	-2	-3	·	·
O=C1c2cccc(NCCCNCCO)c2C(=O)c2cccc(NCCCNCCO)c21	94*	4	22	16*	105*	93*	82*	102*	CSN deneddyl val=-21;MMP-2 counter=34*;Thrombin counter=-32;IN multimer act=18*;TRFRET interf=-89;IN-LEDGF confirm=13*
O=C(CSc1nnc(NC(=O)c2c(F)cccc2F)s1)NC1CCCC1	1	-4	2	2	1	0	·	·
O=C1C(=O)c2c(ccc3ccccc23)-c2ccccc21	40*	-17	4	-1	2	0	·	·	CSN deneddyl val=84*;MMP-2 counter=14;Thrombin counter=-27
O=C1NC(=Nc2ccc(O)cc2)S/C1=C\C=C\c1ccco1	48*	-4	28	39*	-5	5	·	·	CSN deneddyl val=92*;MMP-2 counter=7;Thrombin counter=-10;IN multimer act=18*;TRFRET interf=-93;IN-LEDGF confirm=53*
COc1ccc(S[C@]2(C(=O)N3CCN(c4ncccn4)CC3)CC(=O)N[C@@H]2c2ccc(OC)cc2)cc1	·	·	6	3	-2	1	·	·
CC(=O)NC1=NC(=O)/C(=C/c2cc(C)n(-c3cccc(C(=O)O)c3)c2C)S1	61*	10	24	31*	9	45*	·	·	CSN deneddyl val=-34;MMP-2 counter=16*;Thrombin counter=53*;IN multimer act=14*;TRFRET interf=-50;IN-LEDGF confirm=5
C#CCOCCOCCOCCNc1nc(N2CCN(C(=O)CCCCCCCCCCNC(=O)[C@H]([C@@H](C)CC)n3cc(CCCCCN)nn3)CC2)nc(N2CCN(C(=O)CCCCCCCCCCNC(=O)[C@H](CO)n3cc(CCCCCN)nn3)CC2)n1	6	24	·	·	·	·	·	·
CCOc1ccc(N2CC(C(=O)Nc3nnc(Cc4ccc(OC)cc4)s3)CC2=O)cc1 (stereo unspecified)	2	-8	16	15*	33*	65*	7	4	IN multimer act=2;TRFRET interf=-9;IN-LEDGF confirm=3
COc1ccc2c(c1)N=C(c1[nH]c3ccccc3c1CCN1C(=O)c3ccccc3C1=O)[C@]2(O)CCN1C(=O)c2ccccc2C1=O	·	·	·	0	3	0	·	·
COC(=O)[C@]12C[C@H](CC(=O)NCc3ccc(C)o3)C(=O)N(CCc3ccc(OC)c(OC)c3)C1=C[C@H](C(C)(C)C)O[C@@H]2C	·	·	3	-1	2	-2	·	·
CNc1ccc(Br)cc(C(=O)/C=C/c2ccc3c(c2)OCO3)c1=O	44*	6	33	19*	2	2	·	·	CSN deneddyl val=71*;MMP-2 counter=-1;Thrombin counter=20*;IN multimer act=7;TRFRET interf=-25;IN-LEDGF confirm=36*
CCOC(=O)c1c(C)n(CCNC(C)=O)c2ccc(OC)cc12	1	-8	-2	2	-2	2	·	·
CC1CC(C)CN(S(=O)(=O)c2ccc(C(=O)N3CCCC3)cc2)C1 (stereo unspecified)	1	7	-11	1	1	-3	·	·
NS(=O)(=O)c1ccc(N=Nc2c(O)ccc3ccccc23)cc1	-8	-4	21	7	-7	2	·	·
CCC(=O)N1Cc2cc(C(=O)NCC(F)(F)F)nc(-c3cccc(-c4cncnc4)c3)c2[C@H]1CCO	-6	·	-2	8	14*	26*	2	3
O=C(Nc1ccc(C(=O)N2CCCC2)cc1)C1CCCC1	-4	5	3	-1	0	-4	·	·
O=Cc1ccc(N2CCN(S(=O)(=O)c3ccc4c(c3)CC(=O)N4)CC2)cc1	5	·	28	24*	15*	8	9	2
